In ChEMBL document CHEMBL1158477, “Synthesis, in vivo evaluation, and molecular modeling studies of new pyrazolo[5,1-c][1,2,4]benzotriazine 5-oxide derivatives. Identification of a bifunctional hydrogen bond area related to the inverse agonism” (J Med Chem, 2009):
Blank lines part the entries; values can stand above or below the compound they belong to. The source made the active and inactive calls. The calls are words filed in the database; no cut-off is given here.

How the values were obtained:
Mus musculus [1] = test: Effect on motor coordination in CD1 albino mouse assessed as number of falls form rotarod at 10 mg/kg, po […] measured for 30 seconds after 30 mins of dosing by rotarod test; assay type: functional
Procedure, shortened: (§1)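 Rota-rod in male CD-1 mice with a pretest. Test substance given po in 1% CMC; falls from the rotating rod counted over 30 s, assessed 30 min after treatment.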

Mus musculus [2] = test: Effect on motor coordination in CD1 albino mouse assessed as number of falls form rotarod at 30 mg/kg, po […] measured for 30 seconds after 30 mins of drug infusion by rotarod test; assay type: functional; procedure, shortened: as §1
Mus musculus [3] = test: Anticonvulsant activity against pentylenetetrazole-induced shock in CD1 albino mouse assessed as shock latency at 10 mg/kg, po preincubated for 30 mins before pentylenetetrazole challenge measured for 30 mins (RVb=253.1 +/- 13 seconds); assay type: functional
Mus musculus [4] = test: Anticonvulsant activity against pentylenetetrazole-induced shock in CD1 albino mouse assessed as shock latency at 30 mg/kg, po preincubated for 30 mins before pentylenetetrazole challenge measured for 30 mins (RVb=253.1 +/- 13 seconds); assay type: functional
Mus musculus [5] = test: Anticonvulsant activity against pentylenetetrazole-induced convulsions in CD1 albino mouse assessed as convulsion latency at 10 mg/kg, po preincubated for 30 mins before pentylenetetrazole challenge measured for 30 mins (RVb=599 +/- 37.6 seconds); assay type: functional
Mus musculus [6] = test: Anticonvulsant activity against pentylenetetrazole-induced convulsions in CD1 albino mouse assessed as convulsion latency at 30 mg/kg, po preincubated for 30 mins before pentylenetetrazole challenge measured for 30 mins (RVb=599 +/- 37.6 seconds); assay type: functional
Mus musculus [7] = test: Effect on spontaneous motility in CD1 albino mouse assessed as number of movement on plane board at 10 mg/kg, po after 30 mins by hole-board test; assay type: functional
Procedure, shortened: (§2)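 Hole-board test in male CD-1 mice: animals placed singly on the board and allowed to explore panel and holes. Test run 30 min after po dosing in 1% CMC (10 mL/kg). Hole entries (curiosity) and plane movements (spontaneous motility) counted; 10 mice per group, compared with CMC controls.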

Mus musculus [8] = test: Effect on spontaneous motility in CD1 albino mouse assessed as number of movement on plane board at 30 mg/kg, po after 30 mins by hole-board test; assay type: functional; procedure, shortened: as §2
Mus musculus [9] = test: Effect on spontaneous motility in CD1 albino mouse assessed as number of movement on plane board at 50 mg/kg, po after 30 mins by hole-board test; assay type: functional; procedure, shortened: as §2
Mus musculus [10] = test: Effect on spontaneous motility in CD1 albino mouse assessed as number of movement on plane board at 100 mg/kg, po after 30 mins by hole-board test; assay type: functional; procedure, shortened: as §2
Mus musculus [11] = test: Effect on explorative capacity in CD1 albino mouse assessed as curiosity-related number of head plugging activity on hole at 10 mg/kg, po after 30 mins by hole-board test; assay type: functional; procedure, shortened: as §2
Mus musculus [12] = test: Effect on explorative capacity in CD1 albino mouse assessed as curiosity-related number of head plugging activity on hole at 30 mg/kg, po after 30 mins by hole-board test; assay type: functional; procedure, shortened: as §2
Mus musculus [13] = test: Effect on explorative capacity in CD1 albino mouse assessed as curiosity-related number of head plugging activity on hole at 50 mg/kg, po after 30 mins by hole-board test; assay type: functional; procedure, shortened: as §2
Mus musculus [14] = test: Effect on explorative capacity in CD1 albino mouse assessed as curiosity-related number of head plugging activity on hole at 100 mg/kg, po after 30 mins by hole-board test; assay type: functional; procedure, shortened: as §2
[15] = Displacement of [3H]flumazenil from GABAA/Benzodiazepine receptor in bovine brain; design: species or system Bos taurus
Procedure, shortened: (§3)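 Bovine brain membranes; displacement of specific [3H]flumazenil (Ro15-1788) binding. Percent inhibition measured at 10 μM; Ki determined only when inhibition at that concentration exceeded 80%. Ki given as mean ± SEM of five determinations.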

Mus musculus [16] = test: Anxiolytic activity in CD1 albino mouse at 10 mg/kg, po after 30 mins by light/dark box test; assay type: functional, organism-based; design: dose 10 mg/kg
Procedure, shortened: (§4)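 Male CD-1 mice (22-24 g) given test substance po in 1% CMC (10 mL/kg), tested 30 min later in a light/dark box. Transfers between compartments and time spent in the illuminated side were measured. Values are mean ± SEM of 15-20 mice; compared with controls.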

Mus musculus [17] = test: Anxiolytic activity in CD1 albino mouse at 30 mg/kg, po after 30 mins by light/dark box test; assay type: functional, organism-based; design: dose 30 mg/kg; procedure, shortened: as §4
Mus musculus [18] = test: Anxiolytic activity in CD1 albino mouse at 30 mg/kg, po after 30 mins by light/dark box test in presence of flumazenil; assay type: functional, organism-based; design: dose 30 mg/kg
Procedure, shortened: (§5)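 Light/dark box in male CD-1 mice. Test substance given po in 1% CMC 30 min before the test, with flumazenil 100 mg/kg ip (saline) co-treatment. Transfers between compartments and time in the lit side recorded. Mean ± SEM of 15-20 mice.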

Mus musculus [19] = test: Effect on learning and memory process in CD1 albino mouse assessed as decrease in retention latency at 10 mg/kg, po after 24 hrs by passive avoidance test; assay type: functional, organism-based; design: dose 10 mg/kg
Procedure, shortened: (§6)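 Step-through passive avoidance in a two-compartment box (lit and dark compartments joined by a guillotine door). Male CD-1 mice dosed po (1% CMC) 30 min before training; retention tested 24 h later. Training and retention latencies recorded; mean ± SEM of 15-20 mice versus controls.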

Mus musculus [20] = test: Effect on learning and memory process in CD1 albino mouse assessed as decrease in retention latency at 30 mg/kg, po after 24 hrs by passive avoidance test; assay type: functional, organism-based; design: dose 30 mg/kg; procedure, shortened: as §6
Mus musculus [21] = test: Effect on ethanol-induced sleeping time in CD1 albino mouse assessed as increase in duration of loss of righting reflex at 10 mg/kg, po preincubated 30 mins before ethanol challenge; assay type: functional, organism-based; design: dose 10 mg/kg
Mus musculus [22] = test: Effect on ethanol-induced sleeping time in CD1 albino mouse assessed as increase in duration of loss of righting reflex at 30 mg/kg, po preincubated 30 mins before ethanol challenge; assay type: functional, organism-based; design: dose 30 mg/kg
Bos taurus = species: Bos taurus; test: Displacement of [3H]flumazenil from GABAA/Benzodiazepine receptor in bovine brain at 10 uM; procedure, shortened: as §3
Mus musculus [23] = test: Effect on motor coordination in CD1 albino mouse assessed as number of falls form rotarod at 3 mg/kg, po administered 60 mins before test measured for 30 seconds after 30 mins of drug infusion by rotarod test; assay type: functional; procedure, shortened: as §1
Mus musculus [24] = test: Anticonvulsant activity against pentylenetetrazole-induced shock in CD1 albino mouse assessed as shock latency at 3 mg/kg, po preincubated for 30 mins before pentylenetetrazole challenge measured for 30 mins (RVb=253.1 +/- 13 seconds); assay type: functional
Mus musculus [25] = test: Anticonvulsant activity against pentylenetetrazole-induced convulsions in CD1 albino mouse assessed as convulsion latency at 3 mg/kg, po preincubated for 30 mins before pentylenetetrazole challenge measured for 30 mins (RVb=599 +/- 37.6 seconds); assay type: functional
Mus musculus [26] = test: Effect on spontaneous motility in CD1 albino mouse assessed as number of movement on plane board at 3 mg/kg, po after 30 mins by hole-board test; assay type: functional; procedure, shortened: as §2
Mus musculus [27] = test: Effect on explorative capacity in CD1 albino mouse assessed as curiosity-related number of head plugging activity on hole at 3 mg/kg, po after 30 mins by hole-board test; assay type: functional; procedure, shortened: as §2
Mus musculus [28] = test: Anxiolytic activity in CD1 albino mouse at 3 mg/kg, po after 30 mins by light/dark box test; assay type: functional, organism-based; design: dose 3 mg/kg; procedure, shortened: as §4
Mus musculus [29] = test: Anxiolytic activity in CD1 albino mouse at 10 mg/kg, po after 30 mins by light/dark box test in presence of flumazenil; assay type: functional, organism-based; design: dose 10 mg/kg; procedure, shortened: as §5
Mus musculus [30] = test: Effect on learning and memory process in CD1 albino mouse assessed as improvement in retention latency at 10 mg/kg, po after 24 hrs by passive avoidance test; assay type: functional, organism-based; design: dose 10 mg/kg; procedure, shortened: as §6
Mus musculus [31] = test: Effect on learning and memory process in CD1 albino mouse assessed as improvement in retention latency at 30 mg/kg, po after 24 hrs by passive avoidance test; assay type: functional, organism-based; design: dose 30 mg/kg; procedure, shortened: as §6
Mus musculus [32] = test: Effect on ethanol-induced sleeping time in CD1 albino mouse assessed as increase in duration of loss of righting reflex at 3 mg/kg, po preincubated 30 mins before ethanol challenge; assay type: functional, organism-based; design: dose 3 mg/kg
Mus musculus [33] = test: Effect on ethanol-induced sleeping time in CD1 albino mouse assessed as reduction in duration of loss of righting reflex at 30 mg/kg, po preincubated 30 mins before ethanol challenge; assay type: functional, organism-based; design: dose 30 mg/kg

- Ki [15]: 2.1 nM
SMILES: CC(Oc1ccc2c(c1)n1ncc(I)c1n[n+]2[O-])c1ccccc1 (single isomer, unassigned; (-))
- Activity (Mus musculus [1]; 10 mg/kg): 2
- Activity (Mus musculus [2]; 30 mg/kg): 1.6
- Activity (Mus musculus [3]; 10 mg/kg): 513 s
- Activity (Mus musculus [4]; 30 mg/kg): 323.7 s
- Activity (Mus musculus [5]; 10 mg/kg): 1078 s
- Activity (Mus musculus [6]; 30 mg/kg): 549.2 s
- Activity (Mus musculus [7]; 10 mg/kg): 61.9
- Activity (Mus musculus [8]; 30 mg/kg): 56.8
- Activity (Mus musculus [9]): 44
- Activity (Mus musculus [10]): 59.2
- Activity (Mus musculus [11]; 10 mg/kg): 27
- Activity (Mus musculus [12]; 30 mg/kg): 34.5
- Activity (Mus musculus [13]): 13.3
- Activity (Mus musculus [14]): 22.9

- Activity (Bos taurus): > 80%
SMILES: CC(Oc1ccc2c(c1)n1ncc(I)c1n[n+]2[O-])c1ccccc1 (stereo in doubt; (+)-16)
- Activity (Mus musculus [16]): Active
- Activity (Mus musculus [17]): Active
- Activity (Mus musculus [18]): inactive
- Activity (Mus musculus [19]): Active
- Activity (Mus musculus [20]): Active
- Activity (Mus musculus [21]): Active
- Activity (Mus musculus [22]): Active

- Activity (Bos taurus): > 80%
- Ki [15]: 1.1 nM
SMILES: [O-][n+]1nc2c(I)cnn2c2cc(OCc3ccccc3)ccc21
- Activity (Mus musculus [23]): 1.5
- Activity (Mus musculus [1]): 2.2
- Activity (Mus musculus [2]): 1.7
- Activity (Mus musculus [24]): 375 s
- Activity (Mus musculus [3]): 266.1 s
- Activity (Mus musculus [4]): 354 s
- Activity (Mus musculus [25]): 380.2 s
- Activity (Mus musculus [5]): 360.8 s
- Activity (Mus musculus [6]): 479.7 s
- Activity (Mus musculus [26]): 54.3
- Activity (Mus musculus [7]): 66.9
- Activity (Mus musculus [8]): 54.5
- Activity (Mus musculus [27]): 29
- Activity (Mus musculus [11]): 22.7
- Activity (Mus musculus [12]): 28.7
- Activity (Mus musculus [28]): Active
- Activity (Mus musculus [16]): Active
- Activity (Mus musculus [17]): Active
- Activity (Mus musculus [29]): inactive
- Activity (Mus musculus [18]): inactive
- Activity (Mus musculus [30]): Active
- Activity (Mus musculus [31]): Active
- Activity (Mus musculus [21]): inactive
- Activity (Mus musculus [32]): inactive
- Activity (Mus musculus [33]): Active
